In brackets after ≈: the same amount, converted by molar mass.
Experiments:
[1] = test system: Helicoverpa punctigera; assay: Insecticidal activity in Heliothis punctigera assessed as mortality at 150 ug.cm'-2 by larval feeding assay; format: functional
How it was run: (§1)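 Artificial diet set in 24-well plates to 1 cm depth; 30 μl of test material in DMSO spread over the surface, with DMSO-only controls. After drying, one first-instar Heliothis punctigera larva placed per well, 16 wells per dose, and each well closed with a polypropylene ball. Held 7 days at 28°, then scored for mortality and survivors weighed; LC50 derived by probit analysis.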

[2] = test system: Helicoverpa punctigera; assay: Insecticidal activity in Heliothis punctigera assessed as mortality by larval feeding assay; format: functional; how it was run: as §1
[3] = test system: Helicoverpa punctigera; assay: Insecticidal activity in Heliothis punctigera assessed as mortality at 37.5 ug.cm'-2 by larval feeding assay; format: functional; how it was run: as §1
[4] = test system: Helicoverpa punctigera; assay: Insecticidal activity in Heliothis punctigera assessed as weight reduction at 37.5 ug.cm'-2 relative to control; format: functional; parameters: scale not given: the % may be the effect or the level left
How it was run: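 Diet-surface feeding test. Molten artificial diet was poured 1 cm deep in 24-well plates, and test material in DMSO (30 μl) was spread on the surface; controls got DMSO only. Once dry, one first-instar H. punctigera larva was placed per well (16 wells per dose) and the well was capped. After 7 days at 28°, mortality was scored and surviving larvae were weighed.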

[5] = test system: Staphylococcus aureus; assay: Antimicrobial activity against Staphylococcus aureus ATCC 6538P after 18 hrs by broth dilution method; format: functional
How it was run: (§2)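 Broth dilution in TS broth in 24-well dishes. Compound dissolved in DMSO and diluted from a starting concentration of 2.5%. Inocula were grown from fresh TS agar plates in TS broth at 37° to A525 0.5, then diluted 10^-4. Incubation was 37° for 18 h. Turbidity was read by eye and confirmed by plating onto TS agar. MIC is the last dilution giving ≤20 colonies.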

[6] = test system: Micrococcus luteus; assay: Antimicrobial activity against Micrococcus luteus BTA 433 after 18 hrs by broth dilution method; format: functional; conditions: BTA 433, 18 h; how it was run: as §2
[7] = test system: Escherichia coli; assay: Antimicrobial activity against Escherichia coli K88 BTA 430 after 18 hrs by broth dilution method; format: functional; conditions: K88 BTA 430, 18 h; how it was run: as §2
[8] = test system: Salmonella typhimurium; assay: Antimicrobial activity against Salmonella Typhimurium BTA 438 after 18 hrs by broth dilution method; format: functional, Salmonella enterica subsp. enterica serovar Typhimurium; conditions: Salmonella enterica, BTA 438, 18 h; how it was run: as §2
[9] = test system: Shigella sonnei; assay: Antimicrobial activity against Shigella sonnei BTA 431 after 18 hrs by broth dilution method; format: functional; conditions: BTA 431, 18 h; how it was run: as §2
[10] = test system: Pseudomonas aeruginosa; assay: Antimicrobial activity against Pseudomonas aeruginosa BTA 429 after 18 hrs by broth dilution method; format: functional; conditions: BTA 429, 18 h; how it was run: as §2
[11] = test system: Bacillus cereus; assay: Antimicrobial activity against Bacillus cereus BTA 432 after 18 hrs by broth dilution method; format: functional; conditions: BTA 432, 18 h; how it was run: as §2
[12] = test system: Candida albicans; assay: Antimicrobial activity against Candida albicans ATCC 10231 after 18 hrs by broth dilution method; format: functional; conditions: ATCC 10231, 18 h; how it was run: as §2
[13] = test system: Streptococcus pyogenes; assay: Antimicrobial activity against Streptococcus pyogenes IMR-RNSH after 18 hrs by broth dilution method; format: functional; how it was run: as §2
[14] = test system: Proteus mirabilis; assay: Antimicrobial activity against Proteus mirabilis BTA 585 after 18 hrs by broth dilution method; format: functional; conditions: BTA 585, 18 h; how it was run: as §2

CC(C)CCCC(=O)Nc1c2sscc-2[nH]c1=O [XENORHABDIN 2]
Activity [1]: 100% | LC50 [2]: 59.5 ug.cm'-2 | Activity [3]: 18.8% | Activity [4]: 64.7% | MIC [5]: 20 µg/mL (≈ 70.3 µM) | MIC [6]: 0.156 µg/mL (≈ 0.549 µM) | MIC [7]: > 100 µg/mL | MIC [8]: > 100 µg/mL | MIC [9]: > 100 µg/mL | MIC [10]: > 100 µg/mL | MIC [11]: 3.13 µg/mL (≈ 11 µM) | MIC [12]: > 100 µg/mL | MIC [13]: 1.25 µg/mL (≈ 4.4 µM) | MIC [14]: > 100 µg/mL
